Legend:
Format in all cases: functional
CCRF-CEM = assay: Anticancer activity against human CCRF-CEM cells after 48 hrs
Summary of the method: (§1)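 NCI Drug Evaluation Branch 60-cell-line screen across leukemia, melanoma, lung, colon, CNS, ovarian, renal, prostate and breast panels. The incubation period is 48 h. Parameters are derived from dose–response data: GI50 is the concentration giving 50% decrease in net growth, TGI is total growth inhibition, and LC50 is net 50% loss of initial cells. Values beyond the tested range are reported as greater or less than the maximum or minimum concentration.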

HL-60(TB) = assay: Anticancer activity against human HL-60(TB) cells after 48 hrs; conditions: HL-60, 48 h
Summary of the method: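 NCI 60-cell-line panel protocol: cells exposed to compound for 48 h. Initial one-dose screen at 10⁻⁵ M. GI50 = concentration giving 50% decrease in net cell growth. TGI = concentration giving total growth inhibition. LC50 = concentration giving net 50% loss of initial cells at the end of incubation. A value not reached or exceeded is reported as greater or less than the highest or lowest concentration tested.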

K562 = assay: Anticancer activity against human K562 cells after 48 hrs; conditions: K562, 48 h; summary of the method: as §1
SR = assay: Anticancer activity against human SR cells after 48 hrs
Summary of the method: (§2)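 NCI 60-line panel protocol with a 48 h incubation. Per line: GI50 = concentration giving 50% decrease in net cell growth; TGI = total growth inhibition; LC50 = net 50% loss of initial cells. When the level was not reached or was exceeded, the value is given as greater or less than the highest or lowest concentration tested.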

A549 = assay: Anticancer activity against human A549 cells after 48 hrs; conditions: A549, 48 h; summary of the method: as §1
NCI-H23 = assay: Anticancer activity against human NCI-H23 cells after 48 hrs; conditions: NCI-H23, 48 h; summary of the method: as §2
NCI-H460 = assay: Anticancer activity against human NCI-H460 cells after 48 hrs; conditions: NCI-H460, 48 h; summary of the method: as §2
NCI-H522 = assay: Anticancer activity against human NCI-H522 cells after 48 hrs; conditions: NCI-H522, 48 h; summary of the method: as §2
HCC 2998 = assay: Anticancer activity against human HCC2998 cells after 48 hrs; conditions: HCC 2998, 48 h; summary of the method: as §1
HCT-116 = assay: Anticancer activity against human HCT116 cells after 48 hrs; conditions: HCT-116, 48 h; summary of the method: as §1
HT-29 = assay: Anticancer activity against human HT-29 cells after 48 hrs; conditions: HT-29, 48 h; summary of the method: as §1
KM12 = assay: Anticancer activity against human KM12 cells after 48 hrs; conditions: KM12, 48 h; summary of the method: as §1
SW-620 = assay: Anticancer activity against human SW620 cells after 48 hrs; conditions: SW-620, 48 h; summary of the method: as §2
SF-295 = assay: Anticancer activity against human SF295 cells after 48 hrs; conditions: SF-295, 48 h; summary of the method: as §2
U-251 = assay: Anticancer activity against human U251 cells after 48 hrs; conditions: U-251, 48 h
Summary of the method: (§3)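 NCI ~60 human tumour cell line panel with a 48 h incubation. GI50 is the concentration giving a 50% fall in net growth, TGI gives total growth inhibition, and LC50 gives a net 50% loss of initial cells. An effect not reached or exceeded is reported as greater or less than the highest or lowest concentration tested.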

LOX IMVI = assay: Anticancer activity against human LOXIMVI cells after 48 hrs; summary of the method: as §1
M14 = assay: Anticancer activity against human M14 cells after 48 hrs; conditions: M14, 48 h; summary of the method: as §1
MDA-MB-435 = assay: Anticancer activity against human MDA-MB-435 cells after 48 hrs; conditions: MDA-MB-435, 48 h; summary of the method: as §1
UACC-62 = assay: Anticancer activity against human UACC62 cells after 48 hrs; conditions: UACC-62, 48 h; summary of the method: as §3
OVCAR-4 = assay: Anticancer activity against human OVCAR4 cells after 48 hrs; conditions: OVCAR-4, 48 h; summary of the method: as §2
OVCAR-8 = assay: Anticancer activity against human OVCAR8 cells after 48 hrs; conditions: OVCAR-8, 48 h; summary of the method: as §2
SK-OV-3 = assay: Anticancer activity against human SKOV3 cells after 48 hrs; conditions: SK-OV-3, 48 h; summary of the method: as §2
RXF 393 = assay: Anticancer activity against human RXF393 cells after 48 hrs; conditions: RXF 393, 48 h; summary of the method: as §2
SN12C = assay: Anticancer activity against human SN12C cells after 48 hrs; summary of the method: as §2
UO-31 = assay: Anticancer activity against human UO31 cells after 48 hrs; conditions: UO-31, 48 h; summary of the method: as §3
DU-145 = assay: Anticancer activity against human DU145 cells after 48 hrs; conditions: DU-145, 48 h; summary of the method: as §1
MCF7 = assay: Anticancer activity against human MCF7 cells after 48 hrs; conditions: MCF7, 48 h; summary of the method: as §1
MDA-MB-231 = assay: Anticancer activity against human MDA-MB-231 cells after 48 hrs; conditions: MDA-MB-231, 48 h; summary of the method: as §1
[1] = Anticancer activity against human Hs 578T cells after 48 hrs; summary of the method: as §1
BT-549 = assay: Anticancer activity against human BT549 cells after 48 hrs; conditions: BT-549, 48 h; summary of the method: as §1
[2] = read-out: LC50 (the source's name)

COc1ccc(C2CC(c3cc(Cl)c(C)cc3O)=NN2c2ccc(S(N)(=O)=O)cc2)cc1OC (stereo unspecified)
GI50 (CCRF-CEM): 5.35 µM | LC50 (concentration causing net 50% loss of initial cells) (CCRF-CEM): > 100 µM | TGI (CCRF-CEM): > 100 µM | GI50 (HL-60(TB)): 3.42 µM | LC50 (HL-60(TB)): > 100 µM | TGI (HL-60(TB)): 100 µM | GI50 (K562): 3.18 µM | LC50 (concentration killing 50% of initial cells) (K562): > 100 µM | GI50 (SR): 2.82 µM | LC50 (concentration killing 50% of initial cells) (SR): > 100 µM | GI50 (A549): 3.54 µM | LC50 (net 50% loss of initial cells) (A549): > 100 µM | TGI (A549): 19.7 µM | GI50 (NCI-H23): 3.11 µM | LC50 (concentration killing 50% of initial cells) (NCI-H23): > 100 µM | TGI (NCI-H23): 13.6 µM | GI50 (NCI-H460): 2.5 µM | LC50 (50% lethal concentration) (NCI-H460): 22 µM | TGI (NCI-H460): 5.85 µM | GI50 (NCI-H522): 2.95 µM | LC50 (concentration killing 50% of initial cells) (NCI-H522): 69.3 µM | TGI (NCI-H522): 9.61 µM | GI50 (HCC 2998): 2.72 µM | LC50 (net 50% loss of initial cells) (HCC 2998): 27.4 µM | TGI (HCC 2998): 7.25 µM | GI50 (HCT-116): 1.72 µM | TGI (HCT-116): 4.36 µM | CC50 (HCT-116; [2]): 12.4 µM | GI50 (HT-29): 2.24 µM | TGI (HT-29): 6.48 µM | CC50 (HT-29; [2]): 36.9 µM | GI50 (KM12): 3.07 µM | LC50 (concentration causing net 50% loss of initial cells) (KM12): 49.2 µM | TGI (KM12): 8.77 µM | GI50 (SW-620): 4.08 µM | TGI (SW-620): 26.6 µM | CC50 (SW-620; [2]): > 100 µM | GI50 (SF-295): 2.7 µM | LC50 (concentration giving net 50% loss of initial cells) (SF-295): 0.34 µM | TGI (SF-295): 6.24 µM | GI50 (U-251): 3.71 µM | TGI (U-251): 14 µM | CC50 (U-251; [2]): 48.2 µM | GI50 (LOX IMVI): 3.35 µM | TGI (LOX IMVI): 11 µM | CC50 (LOX IMVI; [2]): 37.4 µM | GI50 (M14): 2.61 µM | TGI (M14): 7.26 µM | CC50 (M14; [2]): 38.3 µM | GI50 (MDA-MB-435): 3.97 µM | TGI (MDA-MB-435): 24 µM | CC50 (MDA-MB-435; [2]): > 100 µM | GI50 (UACC-62): 3.13 µM | LC50 (UACC-62): 43.3 µM | TGI (UACC-62): 12.9 µM | GI50 (OVCAR-4): 4.18 µM | LC50 (OVCAR-4): > 100 µM | GI50 (OVCAR-8): 3.39 µM | TGI (OVCAR-8): 17.9 µM | CC50 (OVCAR-8; [2]): > 100 µM | GI50 (SK-OV-3): 4.51 µM | TGI (SK-OV-3): 38.3 µM | CC50 (SK-OV-3; [2]): > 100 µM | GI50 (RXF 393): 2.88 µM | LC50 (RXF 393): 31.4 µM | TGI (RXF 393): 7.52 µM | GI50 (SN12C): 3.7 µM | LC50 (SN12C): > 100 µM | TGI (SN12C): 30 µM | GI50 (UO-31): 3.3 µM | CC50 (UO-31; [2]): > 100 µM | GI50 (DU-145): 4.49 µM | LC50 (concentration causing net 50% loss of initial cells) (DU-145): > 100 µM | TGI (DU-145): 21.7 µM | GI50 (MCF7): 3.07 µM | LC50 (MCF7): > 100 µM | TGI (MCF7): 13.6 µM | GI50 (MDA-MB-231): 3.81 µM | TGI (MDA-MB-231): 12.5 µM | CC50 (MDA-MB-231; [2]): 40.4 µM | GI50 [1]: 3.29 µM | TGI [1]: 34.3 µM | CC50 [1, 2]: > 100 µM | GI50 (BT-549): 3.03 µM | TGI (BT-549): 13.4 µM | CC50 (BT-549; [2]): 95.6 µM

— ChEMBL document CHEMBL1914430, “Synthesis of some new 1,3,5-trisubstituted pyrazolines bearing benzene sulfonamide as anticancer and anti-inflammatory agents” (Bioorg Med Chem Lett, 2011)
